Assay results as given in ChEMBL document CHEMBL1152866, “Modulation of gene expression via disruption of NF-kappaB signaling by a bacterial small molecule” (Science, 2008).
Calls of active or inactive are those of the source. The calls are words filed in the database; no cut-off is given here.

Tests used:
Macrophage [1] = test: Inhibition of LPS-induced IkappaBalpha mRNA expression in mouse C57BL/6 mouse alveolar macrophages up to 50 uM by Northern blot analysis; type: functional, cell-based
Epithelial cell [2] = test: Inhibition of TNF-induced IkappaBalpha expression in human bronchial epithelial cells up to 120 mins by Western blot analysis; type: functional, cell-based
BMDM [3] = test: Inhibition of heat-killed Staphylococcus aureus-induced IL1-beta mRNA expression in mouse BMDM by Northern blot analysis; type: functional
[4] = target: T1, MAP kinase p38 (Mus musculus) (UniProt P47811+O08911+Q9WUI1+Q9Z1B7); test: Inhibition of LPS-induced p38 phosphorylation in C57BL/6 mouse alveolar macrophages measured up to 120 mins by Western blot analysis
MEF [5] = test: Inhibition of LPS-induced IkappaBalpha mRNA expression in MEF after 90 mins by Northern blot analysis; type: functional, cell-based; details: Mus musculus
Mus musculus [6] = organism: Mus musculus; test: Inhibition of IKK activity in LPS-induced mouse BMDM assessed as reduction in phosphorylation of IkappaBalpha treated 2 hrs after LPS challenge measured up to 120 mins by immunoblot analysis
[7] = target: Transcription factor p65 (Mus musculus) (UniProt Q04207); test: Inhibition of LPS-induced RelA phosphorylation in mouse BMDM treated 2 hrs after LPS challenge measured up to 120 mins by Western blot analysis
Transcription factor p65 (Mus musculus), sequence (Q04207 whole entry): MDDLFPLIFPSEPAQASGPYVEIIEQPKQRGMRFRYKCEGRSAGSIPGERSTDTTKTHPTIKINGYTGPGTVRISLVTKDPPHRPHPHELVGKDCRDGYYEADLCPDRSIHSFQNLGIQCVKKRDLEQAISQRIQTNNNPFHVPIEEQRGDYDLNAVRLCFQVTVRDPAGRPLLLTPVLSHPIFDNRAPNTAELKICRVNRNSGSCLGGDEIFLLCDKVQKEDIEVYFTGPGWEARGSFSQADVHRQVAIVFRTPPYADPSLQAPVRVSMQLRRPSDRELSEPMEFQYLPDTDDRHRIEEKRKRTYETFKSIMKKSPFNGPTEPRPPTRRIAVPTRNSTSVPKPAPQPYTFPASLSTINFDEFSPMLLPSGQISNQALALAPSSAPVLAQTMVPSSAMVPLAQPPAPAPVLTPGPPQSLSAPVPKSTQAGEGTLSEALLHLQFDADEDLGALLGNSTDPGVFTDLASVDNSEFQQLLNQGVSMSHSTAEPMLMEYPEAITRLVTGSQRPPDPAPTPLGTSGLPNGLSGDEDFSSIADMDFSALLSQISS

Epithelial cell [8] = test: Induction of apoptosis in TNF-stimulated human bronchial epithelial cells assessed as PARP cleavage after 2 hrs by Western blot analysis; type: functional, cell-based
Summary of the method: (§1)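 WI38 lung fibroblasts and bronchial epithelial cells were stimulated for 2 hours. The same Western blot was probed for PARP cleavage, total IκBα and phosphorylated IκBα.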

Macrophage [9] = test: Inhibition of LPS-induced IP-10 mRNA expression in mouse alveolar macrophages after 90 mins by Northern blot analysis; type: functional, cell-based
[10] = target: MAP kinase p38 (Homo sapiens) (UniProt O15264+Q15759+Q16539+P53778); test: Inhibition of LPS-induced p38 phosphorylation in human THP1 cells measured up to 120 mins by Western blot analysis; type: cell-based; details: THP-1
BMDM [11] = test: Inhibition of LPS-induced IkappaBalpha mRNA expression in mouse BMDM up to 3 hrs by Northern blot analysis; type: functional, cell-based
BMDM [12] = test: Inhibition of LPS-induced IkBbeta protein level in mouse BMDM treated 2 hrs after LPS challenge measured up to 120 mins by Western blot analysis; type: functional, cell-based
BMDM [13] = test: Inhibition of heat-killed Staphylococcus aureus-induced MCP-1 mRNA expression in mouse BMDM by Northern blot analysis; type: functional, cell-based
BMDM [14] = test: Inhibition of heat-killed Staphylococcus aureus-induced c-jun mRNA expression in mouse BMDM by Northern blot analysis; type: functional, cell-based
BMDM [15] = test: Inhibition of LPS-induced c-jun mRNA expression in mouse BMDM up to 3 hrs by Northern blot analysis; type: functional, cell-based
Mus musculus [16] = organism: Mus musculus; test: Effect on IKK activity in LPS-induced mouse BMDM assessed as induction of phosphorylation of p38 treated 2 hrs after LPS challenge measured up to 120 mins by immunoblot analysis
[17] = target: T2, Inhibitor of nuclear factor kappa-B kinase subunit alpha (Homo sapiens) (UniProt O15111); test: Inhibition of IkappaBalpha in human WI38 cells assessed after 2 hrs by Western blot analysis; type: cell-based; details: WI-38; summary of the method: as §1
T2 sequence (whole entry): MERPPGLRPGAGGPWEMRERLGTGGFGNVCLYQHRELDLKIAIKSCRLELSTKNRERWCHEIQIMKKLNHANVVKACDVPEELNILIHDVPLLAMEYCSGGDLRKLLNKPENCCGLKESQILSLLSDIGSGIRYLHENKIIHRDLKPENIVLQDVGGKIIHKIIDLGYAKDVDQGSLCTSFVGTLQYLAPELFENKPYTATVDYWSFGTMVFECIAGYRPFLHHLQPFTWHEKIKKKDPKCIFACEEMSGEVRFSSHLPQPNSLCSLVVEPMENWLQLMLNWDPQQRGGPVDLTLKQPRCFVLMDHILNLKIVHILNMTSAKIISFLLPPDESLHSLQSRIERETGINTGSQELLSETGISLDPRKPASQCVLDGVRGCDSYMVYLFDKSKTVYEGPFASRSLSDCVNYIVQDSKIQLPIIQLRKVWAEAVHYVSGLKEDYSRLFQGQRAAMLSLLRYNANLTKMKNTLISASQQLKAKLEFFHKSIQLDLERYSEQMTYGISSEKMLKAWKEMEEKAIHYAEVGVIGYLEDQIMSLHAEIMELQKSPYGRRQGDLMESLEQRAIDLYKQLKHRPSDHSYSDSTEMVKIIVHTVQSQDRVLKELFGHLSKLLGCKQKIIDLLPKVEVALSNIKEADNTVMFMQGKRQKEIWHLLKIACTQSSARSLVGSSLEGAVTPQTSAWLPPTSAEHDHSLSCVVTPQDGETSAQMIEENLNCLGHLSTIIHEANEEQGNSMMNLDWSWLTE

PBMC [18] = test: Inhibition of LPS-induced TNF mRNA expression in human PBMC up to 50 uM by Northern blot analysis; type: functional, cell-based
PBMC [19] = test: Inhibition of LPS-induced IkappaBalpha mRNA expression in human PBMC up to 50 uM by Northern blot analysis; type: functional, cell-based
[20] = target: T1, MAP kinase p38 (Mus musculus); test: Inhibition of LPS-induced p38 phosphorylation in mouse BMDM measured up to 120 mins by Western blot analysis
Mus musculus [21] = organism: Mus musculus; test: Induction of IKK activity in mouse BMDM assessed as GST-IkappaBalpha phosphorylation by immunoprecipitation kinase assay
BMDM [22] = test: Inhibition of heat-killed Staphylococcus aureus-induced IkappaBalpha mRNA expression in mouse BMDM by Northern blot analysis; type: functional
Macrophage [23] = test: Inhibition of LPS-induced IL-12beta mRNA expression in mouse alveolar macrophages after 90 mins by Northern blot analysis; type: functional, cell-based
BMDM [24] = test: Inhibition of heat-killed Staphylococcus aureus-induced B7h mRNA expression in mouse BMDM by Northern blot analysis; type: functional
Blood = test: Inhibition of LPS-induced TNF production in human whole blood after 3 hrs; type: functional, tissue-based
[25] = target: Transcription factor p65 (Homo sapiens) (UniProt Q04206); test: Inhibition of TNF-induced RelA phosphorylation in human bronchial epithelial cells up to 120 mins by Western blot analysis; type: cell-based; details: Epithelial cell
Transcription factor p65 (Homo sapiens), sequence (Q04206 whole entry): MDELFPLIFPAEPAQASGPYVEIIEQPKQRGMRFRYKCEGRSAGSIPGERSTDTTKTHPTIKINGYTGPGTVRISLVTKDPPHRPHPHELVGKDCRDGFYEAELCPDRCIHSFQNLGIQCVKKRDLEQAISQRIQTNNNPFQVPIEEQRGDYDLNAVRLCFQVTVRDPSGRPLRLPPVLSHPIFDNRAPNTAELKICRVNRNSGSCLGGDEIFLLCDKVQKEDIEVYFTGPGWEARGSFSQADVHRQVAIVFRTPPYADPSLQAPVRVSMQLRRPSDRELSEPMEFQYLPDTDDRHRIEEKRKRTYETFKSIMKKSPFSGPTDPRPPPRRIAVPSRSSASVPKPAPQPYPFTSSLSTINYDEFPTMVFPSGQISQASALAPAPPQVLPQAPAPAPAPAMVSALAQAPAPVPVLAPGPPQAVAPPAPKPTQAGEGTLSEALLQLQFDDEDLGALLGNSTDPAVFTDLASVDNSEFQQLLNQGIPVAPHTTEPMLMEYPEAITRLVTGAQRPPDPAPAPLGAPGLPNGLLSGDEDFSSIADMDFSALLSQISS

BMDM [26] = test: Induction of c-jun mRNA expression in mouse BMDM at 50 uM after 2 hrs by Northern blot analysis; type: functional
MEF [27] = test: Inhibition of LPS-induced IP-10 mRNA expression in MEF after 90 mins by Northern blot analysis; type: functional, cell-based; details: Mus musculus
MEF [28] = test: Inhibition of LPS-induced MCP-1 mRNA expression in MEF after 90 mins by Northern blot analysis; type: functional, cell-based; details: Mus musculus
Macrophage [29] = test: Inhibition of LPS-induced IkappaBalpha mRNA expression in mouse alveolar macrophages after 90 mins by Northern blot analysis; type: functional, cell-based
[30] = target: Transcription factor p65 (Mus musculus) (UniProt Q04207); test: Inhibition of TNF-induced RelA phosphorylation in mouse MEF up to 120 mins by Western blot analysis
BMDM [31] = test: Inhibition of heat-killed Staphylococcus aureus-induced RANTES mRNA expression in mouse BMDM by Northern blot analysis; type: functional, cell-based
BMDM [32] = test: Inhibition of LPS-induced IkBbeta degradation in mouse BMDM treated 2 hrs after LPS challenge measured up to 120 mins by Western blot analysis; type: functional, cell-based

## CCCCCCCCCC(=O)CC(=O)N[C@H]1CCOC1=O
Macrophage [1]
  Activity: Active
Epithelial cell [2]
  Activity: Active
BMDM [3]
  Activity: Active
[4]
  Activity: Active
MEF [5]
  Activity: Dose-dependent effect
Mus musculus [6]
  Activity: Active
[7]
  Activity: Active
Epithelial cell [8]
  Activity: Active
Macrophage [9]
  Activity: Dose-dependent effect
[10]
  Activity: Active
BMDM [11]
  Activity: Dose-dependent effect
BMDM [12]
  Activity: inactive
BMDM [13]
  Activity: Active
BMDM [14]
  Activity: Active
BMDM [15]
  Activity: Dose-dependent effect
Mus musculus [16]
  Activity: Active
[17]
  Activity: Active
PBMC [18]
  Activity: Active
PBMC [19]
  Activity: Active
[20]
  Activity: inactive
Mus musculus [21]
  Activity: inactive
BMDM [22]
  Activity: Active
Macrophage [23]
  Activity: Dose-dependent effect
BMDM [24]
  Activity: Active
Blood
  Activity: Active
[25]
  Activity: Active
BMDM [26]
  Activity: Active
MEF [27]
  Activity: Dose-dependent effect
MEF [28]
  Activity: Dose-dependent effect
Macrophage [29]
  Activity: Dose-dependent effect
[30]
  Activity: Active
BMDM [31]
  Activity: Active
BMDM [32]
  Activity: Active
